The pKa is the pH at which an ionisable group is half protonated. A high value points to a group that holds its proton tightly.

Active and inactive are the calls of the source. The calls are words filed in the database; no cut-off is given here.

These results are taken from ChEMBL document CHEMBL1125159, “Synthesis and antihyperglycemic activity of novel 5-(naphthalenylsulfonyl)-2,4-thiazolidinediones” (J Med Chem, 1990).

For data set [1], the species on record is Mus musculus. Put plainly: Decrease in blood glucose in mice compared to vehicle controls. It is filed as functional, organism-based. A digest of the protocol: (§1)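 Male genetically diabetic db/db mice (C57BL/KsJ, 3–7 months old), 4–6 per group. Compound 100 mg/kg given by oral gavage once daily for 4 days in 2% Tween 80/saline. Mice fasted 18 h before the final dose. Insulin 0.5 unit/kg sc given 2 h after drug. Tail-tip blood taken 2 h later from unanesthetized mice. Plasma glucose reported as percent change versus vehicle group, mean ± SE.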

Data set [2] deals with Rattus norvegicus. Put plainly: Plasma glucose level in 24 hr fasted Sprauge-Dawley rats at a dose of 200 mg/kg per day in four divided doses which were administered intraperitoneally. It is filed as functional, organism-based. In short, it runs like this:
(§2)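 24 h-fasted Sprague-Dawley rats were dosed ip at 200 mg/kg per day in four divided doses. They were then anesthetized with halothane and blood was drawn from the iliac artery for blood lactate and plasma glucose. N = 8 rats per group, compared with vehicle (p < 0.05).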

Data set [3] relates to Mus musculus. Put plainly: Plasma glucose level in diabetic db/db mice at a dose of 100 mg/kg per day for four days administered orally after fed state.
In data set [4] the test system is Rattus norvegicus. Kind of data set: Blood lactate level in 24 hr fasted Sprauge-Dawley rats at a dose of 200 mg/kg per day in four divided doses which were administered intraperitoneally. The following applies: route intraperitoneal. It is filed as functional. In short, it runs like this: as §2
For data set [5], the system named is Mus musculus. Kind of data set: Plasma glucose level in diabetic db/db mice at a dose of 100 mg/kg per day for four days administered orally after 18-h fasted state.
Data set [6] in a line: Ionization constant for the compound. The class given is physicochemical.
Data set [7] is filed under the species Mus musculus. Kind of data set: Percent decrease in blood glucose relative to vehicle-treated group with use of four to six mice. It is filed as functional. In short, it runs like this:
as §1

In data set [8] the test system is Rattus norvegicus. Put plainly: Blood lactate level in 24 hr fasted Sprauge-Dawley rats at a dose of 200 mg/kg per day in four divided doses which were administered intraperitoneally,. The class given is functional. The following applies: route intraperitoneal. In short, it runs like this:
as §2

The subject of data set [9] is Rattus norvegicus. Put plainly: Evaluated for the plasma glucose level in 24 hr fasted Sprauge-Dawley rats at a dose of 200 mg/kg/day in four divided doses administered intraperitoneally. It is filed as functional, organism-based. In short, it runs like this:
as §2

The subject of data set [10] is Rattus norvegicus. Put plainly: Evaluated for the blood lactate level in 24 hr fasted Sprague-Dawley rats at a dose of 200 mg/kg/day in four divided doses administered intraperitoneally. The class given is functional. To be noted: route intraperitoneal. In short, it runs like this:
as §2

In the case of `CC1(S(=O)(=O)c2cccc3ccccc23)SC(=O)NC1=O` (stereo unspecified), the Decrease result in the data set listed under Mus musculus [1] is “inactive”. For `CC1(COc2ccc(CC3SC(=O)NC3=O)cc2)CCCCC1` (stereo unspecified) [CIGLITAZONE], the Plasma glucose level came out at 83 mg/dL in the data set on Rattus norvegicus [2], 313 mg/dL with Mus musculus [3] and 285 mg/dL in the data set with Mus musculus [5]. The compound also yielded a Blood lactate with Rattus norvegicus [4] of 8 mg/dL. This compound had a pKa in data set [6] of 6.82. Further, the Decrease in the data set listed under Mus musculus [7] was -35%.

For the compound `O=C1NC(=O)C(S(=O)(=O)c2ccc3ccccc3c2)S1` (stereo unspecified), the results for the Plasma glucose level in the data set with Rattus norvegicus [2], in the data set on Mus musculus [3] and in the data set with Mus musculus [5] were 77 mg/dL, 352 mg/dL and 243 mg/dL, respectively. The compound also returned a Blood lactate with Rattus norvegicus [8] of 7.2 mg/dL. Moreover, the pKa in data set [6] worked out at 3.95. Besides, the Decrease in the data set listed under Mus musculus [7] was -63%.

Regarding `O=C1NC(=O)C(S(=O)(=O)c2cccc3c(Br)cccc23)S1` (stereo unspecified), in the data set filed under Mus musculus [7], the Decrease is -29%. With `O=C1NC(=O)C(S(=O)(=O)c2ccc3ccccc3c2Br)S1` (stereo unspecified), the Decrease entry in the data set filed under Mus musculus [1] was “inactive”.

`O=C1NC(=O)C(S(=O)(=O)c2ccc(F)cc2)S1` (stereo unspecified): the Decrease result in the data set filed under Mus musculus [1] is “inactive”. On the same count and under the same terms, next, `O=C1NC(=O)C(Sc2ccc3cc(O)c(O)cc3c2)S1` (stereo unspecified): “inactive”; `O=C1NC(=O)C(Oc2ccc3ccccc3c2)S1` (stereo unspecified): “inactive”. On the same count and under the same terms, next, `O=C1NC(=O)C(S(=O)(=O)Cc2ccc3ccccc3c2)S1` (stereo unspecified): “inactive”.

With `O=C1NC(=O)C(S(=O)(=O)c2ccc3cc(OCc4ccccc4)ccc3c2)S1` (stereo unspecified), the Decrease entry in the data set listed under Mus musculus [1] was “inactive”. Regarding `O=C1NC(=O)C(S(=O)(=O)c2cccc3ccccc23)S1` (stereo unspecified), the Decrease in the data set filed under Mus musculus [7] was -34%. As for `CN1C(=O)SC(C)(S(=O)(=O)c2cccc3c(Br)cccc23)C1=O` (stereo unspecified), the Decrease result in the data set filed under Mus musculus [1] was “inactive”. The same measure, in the same setting: next, `CC1(COc2ccc(S(=O)(=O)C3SC(=O)NC3=O)cc2)CCCCC1` (stereo unspecified): “inactive”. As for `CCOC(=O)Oc1cc2ccc(SC3SC(=O)NC3=O)cc2cc1OC(=O)OCC` (stereo unspecified), the Decrease in the data set listed under Mus musculus [7] was -22%. Regarding `COc1ccc2c(S(=O)(=O)C3SC(=O)NC3=O)cccc2c1C(F)(F)F` (stereo unspecified), in the data set listed under Mus musculus [7], the Decrease is -40%.

Turning to `O=C1NC(=O)C(Sc2ccc3cc(O)ccc3c2)S1` (stereo unspecified), in the data set listed under Mus musculus [7], the Decrease is reported as -19%. Take `COc1cccc2cccc(S(=O)(=O)C3SC(=O)NC3=O)c12` (stereo unspecified): the Decrease entry in the data set listed under Mus musculus [1] was “inactive”.

Consider `CCOC(=O)Oc1cc2ccc(S(=O)(=O)C3SC(=O)NC3=O)cc2cc1OC(=O)OCC` (stereo unspecified), for which the Decrease result in the data set filed under Mus musculus [1] is “inactive”.

Take `COc1ccc2cc(S(=O)(=O)C3SC(=O)NC3=O)ccc2c1C(F)(F)F` (stereo unspecified): in the data set filed under Mus musculus [1], the Decrease entry was “inactive”. Regarding `CCCCCCCCSC1SC(=O)NC1=O` (stereo unspecified), in the data set filed under Mus musculus [1], the Decrease entry was “inactive”.

Take `CCCCCCCCS(=O)(=O)C1SC(=O)NC1=O` (stereo unspecified): the Decrease entry in the data set filed under Mus musculus [1] is “inactive”.

In the case of `N=C(N)NC(=N)NCCc1ccccc1` [PHENFORMIN], the Plasma glucose level in the data set on Rattus norvegicus [9] came out at 85 mg/dL. In the data set on Rattus norvegicus [10], this compound returned a Blood lactate of 12.2 mg/dL. `O=C1NC(=O)C(Cc2ccc3ccccc3c2)S1` (stereo unspecified) registered a pKa in data set [6] of 6.83. Moreover, the Decrease in the data set listed under Mus musculus [7] is reported as -38%.

Consider `CN1C(=O)SC(S(=O)(=O)c2cccc3c(Br)cccc23)C1=O` (stereo unspecified), for which the Decrease entry in the data set filed under Mus musculus [1] is “inactive”.

With `COc1ccc2cc(SC3SC(=O)NC3=O)ccc2c1C(F)(F)F` (stereo unspecified), the Decrease in the data set filed under Mus musculus [7] is -32%. For `COc1ccc2cc(S(=O)(=O)C3SC(=O)NC3=O)ccc2c1Br` (stereo unspecified), the Decrease entry in the data set filed under Mus musculus [1] was “inactive”. For the compound `CCOC(=O)Oc1ccc2cc(SC3SC(=O)NC3=O)ccc2c1` (stereo unspecified), in the data set filed under Mus musculus [1], the Decrease entry is “inactive”. On the same count and under the same terms, next, `O=C1NC(=O)C(Sc2ccc3ccccc3c2Br)S1` (stereo unspecified): “inactive”; `O=C1NC(=O)C(S(=O)(=O)c2ccc(Br)cc2)S1` (stereo unspecified): “inactive”.

As to `O=C1NC(=O)C(CSc2ccc3ccccc3c2)S1` (stereo unspecified), in the data set listed under Mus musculus [1], the Decrease result is “inactive”. The same measure, in the same setting: the result for `CCOC(=O)Oc1ccc2cc(S(=O)(=O)C3SC(=O)NC3=O)ccc2c1` (stereo unspecified) reads “inactive”.

Turning to `O=C1NC(=O)C(Sc2ccc3ccccc3c2)S1` (stereo unspecified), the pKa in [6] is 5.58. Moreover, in the data set listed under Mus musculus [7], the Decrease is given as -29%. Regarding `O=C1NC(=O)C([S+]([O-])c2ccc3ccccc3c2)S1` (stereo unspecified), the Decrease entry in the data set filed under Mus musculus [1] was “inactive”.
